Bioassay records as filed in PubChem BioAssay.
Compounds with a hit are over-represented: about 3% of the library has one in this group of screens.
SENP6 inh = blocks the human protease SENP6; Q9GZR1; 1.8% of 330,000 active; inhibition, % at 10 µM; Recombinant SENP6 catalytic domain, aminoluciferin luminescence;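 active = inhibition above about 50% at the single tested dose, limit read from the data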
UBC13 inh = inhibitors of human UBC13 polyubiquitin chain formation; TR-FRET; inhibition, % at 20 µM; 0.47% of 330,000 active; AID 485273; in the data active = inhibition above about 45%, passing the limit was not always enough
Target sequence (P61088 whole entry, looked up): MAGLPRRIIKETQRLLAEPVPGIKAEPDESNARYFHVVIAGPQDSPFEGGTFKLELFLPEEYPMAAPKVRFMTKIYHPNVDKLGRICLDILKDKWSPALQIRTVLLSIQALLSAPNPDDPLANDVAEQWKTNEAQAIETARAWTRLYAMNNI
SENP8 block-1 = inhibitors of human SENP8 protease; Q96LD8; purified SENP8, Z-RLRGG-aminoluciferin cleavage, luminescence; inhibition, % at 10 µM; 1.2% of 330,000 active; AID 2540; in the data active = inhibition above about 50%
Target sequence (Q96LD8 whole entry, looked up): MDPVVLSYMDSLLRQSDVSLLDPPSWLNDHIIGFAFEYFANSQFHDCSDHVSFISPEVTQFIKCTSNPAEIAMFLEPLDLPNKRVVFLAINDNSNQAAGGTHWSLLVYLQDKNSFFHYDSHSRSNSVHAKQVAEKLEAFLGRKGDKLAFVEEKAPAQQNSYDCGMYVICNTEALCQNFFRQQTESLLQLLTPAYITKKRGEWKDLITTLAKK
SENP8 block-2 = inhibitors of human SENP8 protease; Q96LD8; recombinant SENP8, Nedd8 substrate fluorescence; inhibition, % at 20 µM; 0.64% of 360,000 active; AID 602440; in the data active = inhibition mostly above about 40%, no sharp cut-off; inactive = mostly below about 27%
Apaf1 inhib = human Apaf-1 inhibition; O14727; reconstituted apoptosome caspase-3 activity, DEVD-Rh110 fluorescence; inhibition, % at 20 µM; 0.71% of 330,000 active; AID 489030; active = inhibition of at least 40% at 20 µM
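Assay system: Apoptosome proteins | Medium: pH 7.5 Hepes buffer with CHAPS, BSA, DTT | Also added: Cytochrome c and DEVD-Rh110 substrate | Times: 30 min plus 50 min, RT | Detection: Rhodamine 110 fluorescence at Ex 480/Em 540 nm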
SENP7 block = SENP7 protease inhibition. Q9BQF6. recombinant SENP7, Z-RLRGG-aminoluciferin luminescence, 40 min. inhibition, % at 5 µM. 1.5% of 330,000 active;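 active = inhibition above about 50% at the single test dose, limit read from the data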
SENP8 conf = human SENP8 inhibition, confirmed | shares compounds with SENP7 block | Recombinant SENP8, Z-RLRGG-aminoluciferin luminescence, 60 min | inhibition, % at 12.5 µM | 40% of 6,200 active;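 active = mean inhibition across replicates above about 50%, limit read from the data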
SENP6 confirm = human SENP6 inhibition, confirmed | shares compounds with SENP7 block | recombinant SENP6, Z-RLRGG-aminoluciferin luminescence | inhibition, % at 12.5 µM | 58% of 6,200 active
SENP7 confirm = confirmation of human SENP7 protease inhibitors | recombinant SENP7, Z-RLRGG-aminoluciferin luminescence, 40 min | shares compounds with SENP7 block | 69% of 6,200 active | inhibition, % at 12.5 µM
Casp3 SENP sel = selectivity test for SENP inhibitors: human caspase-3 inhibition. 60% of 6,200 active. purified caspase-3, Z-DEVD-aminoluciferin luminescence, 60 min. shares compounds with SENP7 block. inhibition, % at 12.5 µM;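 active = mean inhibition above about 50%, limit read from the data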
Luc interf = luminescence interference (SENP counter-screen); shares compounds with SENP7 block; Pre-incubated SENP8/Z-RLRGG-aminoluciferin, luciferase luminescence interference; inhibition, % at 12.5 µM; 39% of 6,200 active; AID 488919;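 active = mean inhibition above about 50% when retested at one dose, limit read from the data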
Each line names hits and unclear results; the compound was inactive in the other large screens (follow-up assays come after a bar, where shown).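 Rule for the calls, unless noted: active = mean inhibition above about 50% in the one-dose retest (limit read from the data); inactive = the rest.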

COc1cccc(CC(=O)OCC(=O)N(C)CC(=O)Nc2ccc(Cl)c(C(F)(F)F)c2)c1	none
Nc1nc(Nc2ccccc2)nc2ccccc12	SENP6 inh 94, SENP8 block-1 91, SENP7 block 97 | SENP8 conf 97 | SENP6 confirm 98 | SENP7 confirm 103 | Casp3 SENP sel 97 | Luc interf 96
COc1ccc(NC(=S)N(CCO)Cc2cc3c(C)cc(C)cc3[nH]c2=O)cc1	SENP6 inh 89 | SENP8 conf inactive | SENP6 confirm inactive | SENP7 confirm inactive | Casp3 SENP sel inactive | Luc interf inactive
C(#Cc1ccc2c(c1)COc1c3ccccc3nn1-2)c1ccccc1	SENP6 inh 76.4, SENP8 block-1 73.8, SENP7 block 61.4 | SENP8 conf inactive | SENP6 confirm inactive | SENP7 confirm 56.6 | Casp3 SENP sel inactive | Luc interf inactive
O=C(Nc1ccsc1C(=O)O)c1ccc(Cl)cc1	SENP6 inh 94, SENP8 block-1 91, SENP7 block 88 | SENP8 conf 95 | SENP6 confirm 96 | SENP7 confirm 101 | Casp3 SENP sel 96 | Luc interf 95
Cc1ccc(O)c(NC(=O)C2CC(c3cccc(Br)c3)=NO2)c1 (centres undefined)	none
CN(C)c1ccnc(Nc2ccccc2)c1C#N	none
C(=N\Nc1nc2ccccc2[nH]1)/c1cccc2cccnc12	none
Cc1ccsc1C(=O)NNC(=O)c1ccccc1F	SENP7 block 58 | SENP8 conf inactive | SENP6 confirm inactive | SENP7 confirm 76 | Casp3 SENP sel 83 | Luc interf 56
O=C(N/C=C/c1ccccc1)c1ccccc1	SENP6 inh 70.8, SENP8 block-1 58.4 | SENP8 conf inactive | SENP6 confirm inactive | SENP7 confirm 82.1 | Casp3 SENP sel 63.2 | Luc interf inactive
CC(C)n1cnnc1SCC(=O)Nc1ccc(Br)cc1F	none
O=C1NC2=C(C(=O)CCC2)C(c2ccc3ncccc3c2)N1 (centres undefined)	SENP7 block 72 | SENP8 conf inactive | SENP6 confirm inactive | SENP7 confirm inactive | Casp3 SENP sel inactive | Luc interf inactive
N#C/C(=C\c1ccc(Sc2ccccc2)o1)c1nc2ccccc2[nH]1	SENP7 block 94 | SENP8 conf 62 | SENP6 confirm inactive | SENP7 confirm 99 | Casp3 SENP sel 78 | Luc interf 67
Cn1cnnc1SCC(=O)c1cc2ccccc2oc1=O	SENP7 block 67 | SENP8 conf inactive | SENP6 confirm inactive | SENP7 confirm inactive | Casp3 SENP sel inactive | Luc interf inactive
CCc1nnc(NC(=O)CN2CCOCC2)s1	SENP7 block 99 | SENP8 conf inactive | SENP6 confirm inactive | SENP7 confirm inactive | Casp3 SENP sel inactive | Luc interf inactive
CC(=O)Oc1ccc(/C=N/NC(=O)CCSc2ccccc2)cc1	none
CCN1CCN(c2ncnc3c2cnn3-c2ccccc2)CC1	none
COc1cc(C(=O)COC(=O)c2ccc3c(c2)OCCO3)cc(OC)c1OC	none (no result: SENP6 inh, UBC13 inh, SENP8 block-1, Apaf1 inhib, SENP7 block)
CCOc1cccc(CN(C)CC2CCCN(CCc3ccc(Cl)cc3)C2)c1O (centres undefined)	none
O=C(O)c1cc(-c2ccc(Cl)s2)nc2ccccc12	none
Cc1oc(-c2ccc3c(c2)OCCO3)cc1C(=O)O	SENP6 inh 99, SENP8 block-1 97, SENP7 block 98 | SENP8 conf 98 | SENP6 confirm 101 | SENP7 confirm 104 | Casp3 SENP sel 99 | Luc interf 99
Cc1ccc(-c2nc(N=Nc3ccc(O)cc3)n[nH]2)cc1	none
CCc1cccc(N(C(=O)c2csnn2)C(C(=O)NC(C)(C)CC)c2ccccn2)c1 (centres undefined)	none
